The compounds below were run on SNB-19 (assay: Growth inhibition of human SNB-19 cells assessed as cell growth at 0.1 uM incubated for 48 hrs by sulforhodamine B assay relative to control). Details: read-out: Activity.
Type: functional
`Cc1cc(C)c(NC(=O)c2sc3nc4c(cc3c2N)CN(Cc2ccccc2)CC4)c(C)c1` gave a growth at 0.1 µM of 96%.

What follows are compounds tested on OVCAR-3 (assay: Growth inhibition of human OVCAR-3 cells assessed as cell growth at 100 uM incubated for 48 hrs by sulforhodamine B assay relative to control). Details: read-out: Activity.
Type: functional
In the case of `Cc1cc(C)c(NC(=O)c2sc3nc4c(cc3c2N)CN(Cc2ccccc2)CC4)c(C)c1`, the growth at 100 µM is reported as -47%.

What follows are compounds tested on A549 (assay: Growth inhibition of human A549/ATCC cells assessed as cell growth at 100 uM incubated for 48 hrs by sulforhodamine B assay relative to control). Details: read-out: Activity.
Type: functional
In short: (§1)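 NCI Developmental Therapeutics Program NCI60 panel. Compounds that were active in the 10 µM one-dose screen went on to dose–response testing. Growth at each concentration is expressed relative to untreated control (100%). GI50 (concentration giving 50% of maximal inhibition of proliferation) and TGI (concentration giving total growth inhibition) were derived from the curves.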
Compound `Cc1cc(C)c(NC(=O)c2sc3nc4c(cc3c2N)CN(Cc2ccccc2)CC4)c(C)c1` has a growth at 100 µM of 13%.

These compounds were tested on RPMI-8226 (assay: Growth inhibition of human RPMI-8226 cells assessed as cell growth at 100 uM incubated for 48 hrs by sulforhodamine B assay relative to control). Details: read-out: Activity.
Type: functional
Work on `Cc1cc(C)c(NC(=O)c2sc3nc4c(cc3c2N)CN(Cc2ccccc2)CC4)c(C)c1` yielded a growth at 100 µM of -11%.

These compounds were tested on NCI-H522 (assay: Growth inhibition of human NCI-H522 cells assessed as cell growth at 1 uM incubated for 48 hrs by sulforhodamine B assay relative to control). Details: read-out: Activity.
Type: functional
Compound `Cc1cc(C)c(NC(=O)c2sc3nc4c(cc3c2N)CN(Cc2ccccc2)CC4)c(C)c1` has a growth at 1 µM of 66%.

The compounds below were run on BT-549 (assay: Growth inhibition of human BT-549 cells assessed as cell growth at 1 uM incubated for 48 hrs by sulforhodamine B assay relative to control). Details: read-out: Activity.
Type: functional
`Cc1cc(C)c(NC(=O)c2sc3nc4c(cc3c2N)CN(Cc2ccccc2)CC4)c(C)c1` gave a growth at 1 µM of 81%.

What follows are compounds tested on SF-268 (assay: Growth inhibition of human SF-268 cells assessed as cell growth at 100 uM incubated for 48 hrs by sulforhodamine B assay relative to control). Details: read-out: Activity.
Type: functional
`Cc1cc(C)c(NC(=O)c2sc3nc4c(cc3c2N)CN(Cc2ccccc2)CC4)c(C)c1` showed a growth at 100 µM of -10%.

The compounds below were run on SNB-75 (assay: Growth inhibition of human SNB-75 cells assessed as cell growth at 0.01 uM incubated for 48 hrs by sulforhodamine B assay relative to control). Details: read-out: Activity.
Type: functional
Work on `Cc1cc(C)c(NC(=O)c2sc3nc4c(cc3c2N)CN(Cc2ccccc2)CC4)c(C)c1` yielded a growth at 0.01 µM of 82%.

These compounds were tested on COLO 205 (assay: Growth inhibition of human COLO 205 cells assessed as cell growth at 1 uM incubated for 48 hrs by sulforhodamine B assay relative to control). Details: read-out: Activity.
Type: functional
In short: as §1
For `Cc1cc(C)c(NC(=O)c2sc3nc4c(cc3c2N)CN(Cc2ccccc2)CC4)c(C)c1`, the growth at 1 µM was 95%.

These compounds were tested on MDA-MB-468 (assay: Growth inhibition of human MDA-MB-468 cells incubated for 48 hrs by sulforhodamine B assay). Details: not given.
Type: functional
In short: (§2)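 NCI60 panel at the NCI Developmental Therapeutics Program. Only compounds active in the 10 µM screen went to dose-response testing. GI50, the concentration giving 50% of maximal inhibition of proliferation, and TGI, the concentration giving total growth inhibition, were derived from the dose-response curves.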
In the case of `Cc1cc(C)c(NC(=O)c2sc3nc4c(cc3c2N)CN(Cc2ccccc2)CC4)c(C)c1`, the GI50 is reported as 1.78 µM and the TGI is reported as 88.7 µM.

Same assay, conditions: read-out: LC50 (the source's name)
Compound `Cc1cc(C)c(NC(=O)c2sc3nc4c(cc3c2N)CN(Cc2ccccc2)CC4)c(C)c1` has a CC50 greater than 100 µM.

The compounds below were run on HCT-116 (assay: Growth inhibition of human HCT-116 cells incubated for 48 hrs by sulforhodamine B assay). Details: not given.
Type: functional
In short: as §2
Compound `Cc1cc(C)c(NC(=O)c2sc3nc4c(cc3c2N)CN(Cc2ccccc2)CC4)c(C)c1` has a GI50 of 2.89 µM, an LC50 (concentration killing 50% of cells) of 67.2 µM and a TGI of 16 µM.

What follows are compounds tested on A498 (assay: Growth inhibition of human A498 cells incubated for 48 hrs by sulforhodamine B assay). Details: not given.
Type: functional
In short: as §1
With `Cc1cc(C)c(NC(=O)c2sc3nc4c(cc3c2N)CN(Cc2ccccc2)CC4)c(C)c1` the GI50 was 1.31 µM and the TGI was 7.71 µM.

Same assay, conditions: read-out: LC50 (the source's name)
With `Cc1cc(C)c(NC(=O)c2sc3nc4c(cc3c2N)CN(Cc2ccccc2)CC4)c(C)c1` the CC50 was greater than 100 µM.

What follows are compounds tested on MDA-MB-468 (assay: Growth inhibition of human MDA-MB-468 cells assessed as cell growth at 0.1 uM incubated for 48 hrs by sulforhodamine B assay relative to control). Details: read-out: Activity.
Type: functional
Compound `Cc1cc(C)c(NC(=O)c2sc3nc4c(cc3c2N)CN(Cc2ccccc2)CC4)c(C)c1` has a growth at 0.1 µM of 78%.

These compounds were tested on OVCAR-4 (assay: Growth inhibition of human OVCAR-4 cells assessed as cell growth at 1 uM incubated for 48 hrs by sulforhodamine B assay relative to control). Details: read-out: Activity.
Type: functional
`Cc1cc(C)c(NC(=O)c2sc3nc4c(cc3c2N)CN(Cc2ccccc2)CC4)c(C)c1` gave a growth at 1 µM of 77%.

What follows are compounds tested on DU-145 (assay: Growth inhibition of human DU-145 cells incubated for 48 hrs by sulforhodamine B assay). Details: not given.
Type: functional
In short: as §1
With `Cc1cc(C)c(NC(=O)c2sc3nc4c(cc3c2N)CN(Cc2ccccc2)CC4)c(C)c1` the GI50 was 2.62 µM and the TGI was 7.65 µM.

Same assay, conditions: read-out: LC50 (the source's name)
For `Cc1cc(C)c(NC(=O)c2sc3nc4c(cc3c2N)CN(Cc2ccccc2)CC4)c(C)c1`, the CC50 was greater than 100 µM.

— ChEMBL document CHEMBL4715736, “Identification of anticancer agents based on the thieno[2,3-b]pyridine and 1H-pyrazole molecular scaffolds” (2016)
